Tests used:
[1] = Cytotoxicity against human Hep2 cells assessed as growth inhibition; format: functional; conditions: HEp-2, read-out: ED50 (the source's name)
[2] = target: T1, Thymidylate synthase (Lactobacillus casei) (UniProt P00469); test: Inhibition of Lactobacillus casei thymidylate synthetase using dUMP as substrate at 20 uM preincubated for 20 mins followed by substrate addition relative to control; conditions: Lacticaseibacillus casei
T1 sequence (whole entry): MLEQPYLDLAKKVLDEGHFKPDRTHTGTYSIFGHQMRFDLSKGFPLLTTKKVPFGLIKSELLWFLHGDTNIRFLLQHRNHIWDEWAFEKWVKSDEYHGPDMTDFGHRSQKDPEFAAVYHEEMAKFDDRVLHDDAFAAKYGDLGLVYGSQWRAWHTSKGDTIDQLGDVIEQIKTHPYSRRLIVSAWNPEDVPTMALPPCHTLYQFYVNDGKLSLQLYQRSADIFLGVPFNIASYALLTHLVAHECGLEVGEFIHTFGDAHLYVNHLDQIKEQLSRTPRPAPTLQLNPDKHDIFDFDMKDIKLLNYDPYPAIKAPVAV

Thymidylate synthase = target: T2, Thymidylate synthase (Lactobacillus casei, UniProt P00469); test: Inhibition of Lactobacillus casei thymidylate synthetase using dUMP as substrate preincubated for 20 mins followed by substrate addition; design: species or system Lacticaseibacillus casei
T2 sequence (P00469 whole entry): T1 sequence (whole entry)
Summary of the method: (§1)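 Enzyme and inhibitor preincubated 20 min at 30 °C in assay mix with 0.11 M 2-mercaptoethanol, 3 × 10^-4 M tetrahydrofolate, 0.012 M formaldehyde and 0.021 M MgCl2. Reaction started by adding dUMP to 4 × 10^-5 M. Enzyme concentrations were 8 × 10^-9 M for L. casei, 8 × 10^-9 M for E. coli (calculated assuming the L. casei turnover number) and 4 × 10^-9 M for T2. Concentration giving 50% inhibition reported.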

[3] = target: T1, Thymidylate synthase (Lactobacillus casei); test: Inhibition of Lactobacillus casei thymidylate synthetase using dUMP as substrate at 20 uM preincubated for 40 mins followed by substrate addition relative to control; conditions: Lacticaseibacillus casei
[4] = Inhibition of Escherichia coli thymidylate synthetase using dUMP as substrate preincubated for 20 mins followed by substrate addition; summary of the method: as §1
[5] = target: T1, Thymidylate synthase (Lactobacillus casei); test: Inhibition of Lactobacillus casei thymidylate synthetase using dUMP as substrate at 20 uM preincubated for 0 mins followed by substrate addition relative to control; conditions: Lacticaseibacillus casei
[6] = target: T1, Thymidylate synthase (Lactobacillus casei); test: Inhibition of Lactobacillus casei thymidylate synthetase using dUMP as substrate at 20 uM preincubated for 5 mins followed by substrate addition relative to control; conditions: Lacticaseibacillus casei
[7] = target: T1, Thymidylate synthase (Lactobacillus casei); test: Inhibition of Lactobacillus casei thymidylate synthetase using dUMP as substrate at 20 uM preincubated for 10 mins followed by substrate addition relative to control; conditions: Lacticaseibacillus casei
[8] = Inhibition of coliphage T2 thymidylate synthetase using dUMP as substrate preincubated for 20 mins followed by substrate addition; design: species or system Enterobacteria phage T2; summary of the method: as §1

inhibition [2]: 75% | IC50 (Thymidylate synthase): 7 µM | inhibition [3]: 85% | IC50 [4]: 0.6 µM | inhibition [5]: 0% | inhibition [6]: 45% | inhibition [7]: 64% | IC50 [8]: 0.06 µM
SMILES: O=c1[nH]c(=O)n([C@H]2C[C@H](O)[C@@H](CCP(=O)(O)O)O2)cc1F
EC50 [1]: 45 µM

Reference: ChEMBL document CHEMBL3227928, “Phosphonate analogue of 2'-deoxy-5-fluorouridylic acid” (J Med Chem, 1979)
